An excerpt weighted towards active compounds, which were near 3.4% of everything screened.
MC4R barr agon: activates human MC4R beta-arrestin recruitment | U2OS MC4R beta-arrestin complementation, luminescence; percent of melanotan II response, DMSO zero | activation, % at 8.9 µM | 360,000 compounds, 0.98% hits | P32245;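 active means activation above a per-plate cutoff, the mean activation of sample wells on that plate plus 3 SD, cut at about 8% in these data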
MIN6 prolif: MIN6 beta-cell proliferation induction | 330,000 compounds, 0.29% hits | proliferation, % at 10 µM | AID 2380 | MIN6 cells proliferation, ATPlite luminescence, 48 h; cells starved in 0.2% serum; 100% = growth in 10% serum;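 active means compounds whose signal lies at least 3.5 SD above the mean of all wells on their plate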
TMEM16A inh: blocks the mouse calcium-activated chloride channel TMEM16A | HEK293 TMEM16A/YFP iodide influx fluorescence, ionomycin | normalized B-score (activity score, 25-100; higher = stronger inhibition) at 10 µM | 310,000 compounds, 1.2% hits | AID 588511;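 active means ratio plate-corrected score three or more library SD toward inhibition, starting fluorescence score within five deviations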;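 further: score derived from kinetic fluorescence span divided by baseline fluorescence per well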
Target sequence (Q8BHY3 whole entry, looked up): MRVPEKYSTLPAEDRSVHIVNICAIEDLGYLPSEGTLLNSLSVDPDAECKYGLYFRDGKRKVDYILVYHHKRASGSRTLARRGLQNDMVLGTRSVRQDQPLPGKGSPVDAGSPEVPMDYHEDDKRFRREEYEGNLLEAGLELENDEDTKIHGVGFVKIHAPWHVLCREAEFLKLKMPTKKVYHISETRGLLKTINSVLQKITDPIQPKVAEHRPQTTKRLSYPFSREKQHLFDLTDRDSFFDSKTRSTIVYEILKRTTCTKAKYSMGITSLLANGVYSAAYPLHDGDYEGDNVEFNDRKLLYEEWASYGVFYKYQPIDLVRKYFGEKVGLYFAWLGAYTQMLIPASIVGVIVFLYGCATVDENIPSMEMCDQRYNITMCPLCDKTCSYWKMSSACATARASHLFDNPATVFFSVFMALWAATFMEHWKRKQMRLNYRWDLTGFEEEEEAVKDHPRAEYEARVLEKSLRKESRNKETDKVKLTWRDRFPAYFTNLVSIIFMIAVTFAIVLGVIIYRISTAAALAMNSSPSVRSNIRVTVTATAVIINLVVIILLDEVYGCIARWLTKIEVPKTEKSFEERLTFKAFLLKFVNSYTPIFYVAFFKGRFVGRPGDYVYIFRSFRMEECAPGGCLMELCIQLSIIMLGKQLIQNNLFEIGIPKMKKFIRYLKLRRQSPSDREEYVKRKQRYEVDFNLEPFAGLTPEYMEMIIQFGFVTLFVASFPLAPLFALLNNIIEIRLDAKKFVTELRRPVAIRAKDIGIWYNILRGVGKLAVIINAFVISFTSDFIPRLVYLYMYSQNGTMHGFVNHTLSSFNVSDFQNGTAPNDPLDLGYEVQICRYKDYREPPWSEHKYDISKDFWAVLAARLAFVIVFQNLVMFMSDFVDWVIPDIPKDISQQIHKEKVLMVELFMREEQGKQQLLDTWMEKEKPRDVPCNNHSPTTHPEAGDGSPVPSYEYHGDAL
MC4R antagonist: human MC4R antagonism in cAMP assay; inhibition, % at 6.5 µM; 360,000 compounds, 0.48% hits; AID 540295; MC4R-expressing cells, MTII-stimulated cAMP, LANCE TR-FRET;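 active means inhibition above its plate's cutoff, the mean of tested wells on that plate plus 3 SD, cut at about 29% in these data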
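Assay system: human MC4R-expressing U2OS cells; reagent: Melanotan II stimulation of cells; dosing: 6.5 µM single dose; timing: compound 30 min, challenge 1 h, detection 1 h; signal: TR-FRET cAMP assay; replicates: one well per compound, no replicates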
m5-HT2A agonist: activates the mouse 5-HT2A serotonin receptor; CHO-K1 mHTR2A beta-arrestin complementation, luminescence; percent of 30 µM serotonin response; 360,000 compounds, 0.66% hits; P35363; activation, % at 7.6 µM; AID 624169;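 active means activation above a run cutoff, the mean activation of all tested compounds plus 3 SD, cut at about 14% in these data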
ANO1 activ: mouse TMEM16A channel activation, primary screen | Q8BHY3 | HEK293 TMEM16A/YFP-H148Q/I152L, iodide quench fluorescence; stronger effect = lower value | B-score at 10 µM | 340,000 compounds, 0.3% hits | AID 623877;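 active means fluorescence-ratio B-score plate-corrected deviation score at least 3 library SD below zero, with starting fluorescence score within 5 deviations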;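 further: channel opened by trigger with iodide after compound preincubation; score built on the fluorescence ratio of max minus min over baseline; more negative score means more quench and so TMEM16A activation or potentiation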
OPRM1 ag: counter-screen for mouse HTR2A agonists: human mu opioid receptor agonists | shares compounds with m5-HT2A agonist | U2OS OPRM1 beta-arrestin PathHunter, luminescence; DMSO 0%, DAMGO 9.3 µM 100% | activation, % at 9.3 µM | 2,300 compounds, 5.3% hits | AID 624380;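 active means mean activation above the mean of DMSO-only wells plus 3 SD, cut at about 0.5% in these data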
m5-HT2A ag conf: mouse HTR2A agonism confirmed. shares compounds with m5-HT2A agonist. CHO-K1 PathHunter beta-arrestin recruitment, luminescence; DMSO 0%, 30 µM serotonin 100%. activation, % at 7.6 µM. 2,300 compounds, 19% hits. AID 624381;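 active means mean activation across triplicates above the hit threshold derived in the original primary screen, cut at about 15% in these data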
Of the large screens only hits and unclear results are named; the others gave an inactive call (follow-up assays come after a bar, where shown).

COc1cccc(-n2nc(C#N)c(Cl)cc2=O)c1	none (no result: TMEM16A inh)
COC(=O)[C@]12CCCCC=C1N(Cc1ccc3c(c1)OCO3)C(=O)[C@H](CC(=O)NCCCCc1ccccc1)C2	none (no result: MC4R barr agon, MIN6 prolif, TMEM16A inh, MC4R antagonist, ANO1 activ)
Cc1cnc(NC(=O)CSc2nc3ccccc3s2)s1	none
CCCCCc1cc(=O)oc2c(C(CCN3CCCC3)c3ccc(N(C)C)cc3)c(OC)cc(OC)c12 (centres undefined)	none
C=C(C)c1cccc(C(C)(C)NC(=O)Nc2nnc(C(C)C)s2)c1	none
CC(=O)Nc1ccc(NC(=O)CCCCCN2C(=O)c3ccccc3C2=O)cc1	none
CC1(C(=O)NCc2cccs2)CCN1CCc1ccccc1 (centres undefined)	none (no result: MIN6 prolif, TMEM16A inh, ANO1 activ)
S=C(NC1CCCCC1)N1CCN(Cc2ccccc2Cl)CC1	m5-HT2A agonist 16.9 | OPRM1 ag inactive | m5-HT2A ag conf inactive
CC(=O)c1c(C)oc2ccc(NS(=O)(=O)c3ccc(F)cc3C)cc12	none
N#C/C=C(/N)N1CCN(c2ccc(Cl)c(Cl)c2)CC1	m5-HT2A agonist 35 | OPRM1 ag inactive | m5-HT2A ag conf 19
O=[N+]([O-])c1cccc(NC(=S)N2CCCC2)c1	none
CCOC(=O)CCC(=O)Nc1ccc(S(=O)(=O)Nc2cc(OC)nc(OC)n2)cc1	m5-HT2A agonist 21.6 | OPRM1 ag inactive | m5-HT2A ag conf inactive
COc1ccc(CN(C)C(=O)c2ccc(NS(=O)(=O)c3ccc(C)c([N+](=O)[O-])c3)cc2)c(OC)c1OC	m5-HT2A agonist 18 | OPRM1 ag inactive | m5-HT2A ag conf inactive
Cc1cc2oc(=O)cc(CN3CCN(c4ccc(Cl)c(Cl)c4)CC3)c2cc1Cl	m5-HT2A agonist 17 (no result: MC4R barr agon, MIN6 prolif, TMEM16A inh, MC4R antagonist, ANO1 activ) | OPRM1 ag inactive | m5-HT2A ag conf inactive
CCc1nnc(NC(=O)c2cc(S(=O)(=O)N3CCOCC3)ccc2N2CCCCC2)s1	none (no result: MIN6 prolif, TMEM16A inh)
O=C(CCN1N=C(c2ccccc2)CCC1=O)NC1CCCC1	m5-HT2A agonist 19.1 | OPRM1 ag inactive | m5-HT2A ag conf inactive
Cc1cc(C)n(CCN(C)Cc2nc(Cc3ccccc3F)no2)n1	m5-HT2A agonist 38 | OPRM1 ag inactive | m5-HT2A ag conf inactive
Cc1ccccc1NC(=O)c1cccc(NC(=O)c2ccco2)c1	m5-HT2A agonist 14.9 | OPRM1 ag inactive | m5-HT2A ag conf inactive
CC(C)N=c1scc(-c2ccco2)n1/N=C/c1ccc(O)c(O)c1	TMEM16A inh 100, m5-HT2A agonist 18 | OPRM1 ag 1.1 | m5-HT2A ag conf inactive
O=C(c1cccs1)c1c[nH]cc1-c1ccccc1	none
Cc1ncc(CN2CCC(CO)(Cc3ccccc3)CC2)s1	none
CC(=O)c1ccc(NC(=O)CN2CCC(NC(=O)c3ccccc3C)CC2)cc1	m5-HT2A agonist 22.6 (no result: MIN6 prolif, TMEM16A inh, ANO1 activ) | OPRM1 ag inactive | m5-HT2A ag conf inactive
NCCc1ccc(O)c(O)c1	m5-HT2A agonist 42 | OPRM1 ag inactive | m5-HT2A ag conf 140
CCN1CCN(C(=S)Nc2cccc([N+](=O)[O-])c2)CC1	m5-HT2A agonist 26 | OPRM1 ag inactive | m5-HT2A ag conf inactive
COc1ccc(S(=O)(=O)N(C)CC(=O)N2CCOCC2)cc1	none
C=CCSc1nsc(NC(=O)Nc2ccc(F)cc2)n1	TMEM16A inh 100, m5-HT2A agonist 16.7 | OPRM1 ag 0.8 | m5-HT2A ag conf 29.3
CC(C)(C)c1ccc(Cc2n[nH]c(=S)[nH]c2=O)cc1	m5-HT2A agonist 15 | OPRM1 ag inactive | m5-HT2A ag conf inactive
COC(=O)C1CCN(CC(=O)Nc2ccc3c(c2)OCCO3)CC1	m5-HT2A agonist 32 (no result: TMEM16A inh) | OPRM1 ag inactive | m5-HT2A ag conf 42
CCC12CC1(C(=O)OC)C(=O)N1CCc3c([nH]c4ccccc34)C12 (centres undefined)	m5-HT2A agonist 36.8 (no result: MC4R barr agon, MIN6 prolif, TMEM16A inh, MC4R antagonist, ANO1 activ) | OPRM1 ag inactive | m5-HT2A ag conf 28.3
CC(C)(C)OC(=O)NNC(=S)NC1CCCCC1	m5-HT2A agonist 16 | OPRM1 ag inactive | m5-HT2A ag conf inactive
COCCCNC(=O)c1csc([C@@H]2C[C@H](O)[C@@H](CO)O2)n1	none (no result: MIN6 prolif, TMEM16A inh, ANO1 activ)
Cc1ccc(S(=O)(=O)N2CCOCC2)cc1C(=O)N(C)CCOc1ccc(Cl)cc1	none
Cc1ccc(S(=O)(=O)NC(=O)C2(C)CCN2C(=O)c2ccccc2)nc1 (centres undefined)	none (no result: MIN6 prolif, TMEM16A inh, ANO1 activ)
COc1cc2c(cc1OC)CN(C(=O)C(C)(C)C)CC2	m5-HT2A agonist 17 | OPRM1 ag inactive | m5-HT2A ag conf inactive
CC1=CC(C)(C)N(C(=O)CCl)c2cc(C)ccc21	none
Cc1c(CCOC(=O)CC23CC4CC(CC(C4)C2)C3)sc[n+]1CC(=O)c1ccc(Br)cc1	none
Cn1cc([N+](=O)[O-])c(C(=O)N/N=C/c2ccc([N+](=O)[O-])cc2)n1	m5-HT2A agonist 20 | OPRM1 ag inactive | m5-HT2A ag conf 37
CCCN(CCC)CCNC(=O)C1(O)c2ccccc2NC(=O)N1c1cccc(OC)c1 (centres undefined)	none
Cc1ccc(Nc2nc3ccc(Cl)cc3n3cnnc23)cc1F	none
COc1ccc(NC(=O)CCNC(=O)c2ccco2)c(OC)c1	none
Cc1ccccc1C(=O)Nc1cccc(-c2cn3ccccc3n2)c1	m5-HT2A agonist 15.9 | OPRM1 ag inactive | m5-HT2A ag conf inactive
C#CCN(C[C@H]1[C@H](OC(=O)NCCCCCC)[C@H](OC(=O)NCCCCCC)C[C@H]2C(=O)N(c3ccccc3)C(=O)[C@@H]12)S(=O)(=O)c1ccc(C)cc1	m5-HT2A agonist 14.9 (no result: MIN6 prolif, TMEM16A inh, ANO1 activ) | OPRM1 ag inactive | m5-HT2A ag conf inactive
O=CN1c2ccccc2CSc2ccccc21	none
C=CCN=c1scc(-c2ccco2)n1/N=C/c1ccc(O)c(O)c1O	m5-HT2A agonist 16 | OPRM1 ag 1.9 | m5-HT2A ag conf 129
O=C1C2CCc3ccccc3C2N1c1ccccc1 (centres undefined)	m5-HT2A agonist 18 (no result: TMEM16A inh) | OPRM1 ag inactive | m5-HT2A ag conf inactive
O=C(Nc1nnc(C2CC2)s1)c1cc(S(=O)(=O)N2CCCCC2)ccc1N1CCOCC1	m5-HT2A agonist 24 | OPRM1 ag inactive | m5-HT2A ag conf inactive

Compound activity: PubChem, several laboratories
